{"source": "ChEMBL document CHEMBL1146361", "about": "“Studies on acyclic pyrimidines as inhibitors of mycobacteria” (Bioorg Med Chem, 2007)", "key": {"[1]": {"system": "Mycobacterium tuberculosis", "assay": "Antimycobacterial activity against Mycobacterium bovis BCG by MABA", "type": "functional, variant bovis BCG", "in_short": "(§1)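 Compounds in DMSO (100× highest final concentration), diluted in 7H9GC; tested at 100, 50, 10 and 1 µg/mL in triplicate, three experiments. Frozen inoculum diluted in 7H9GC. Read visually and spectrophotometrically. […], mean given. Visual MIC = lowest concentration preventing blue-to-pink change.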"}, "[2]": {"system": "Mycobacterium tuberculosis", "assay": "Antimycobacterial activity against Mycobacterium bovis BCG at 100 ug/mL after 24 to 48 hrs by MABA", "type": "functional", "settings": "variant bovis BCG", "in_short": "as §1"}, "[3]": {"system": "Mycobacterium tuberculosis", "assay": "Antimycobacterial activity against Mycobacterium bovis BCG at 50 ug/mL after 24 to 48 hrs by MABA", "type": "functional", "settings": "variant bovis BCG", "in_short": "as §1"}, "[4]": {"system": "Mycobacterium tuberculosis", "assay": "Antimycobacterial activity against Mycobacterium bovis BCG at 10 ug/mL after 24 to 48 hrs by MABA", "type": "functional", "settings": "variant bovis BCG", "in_short": "as §1"}, "[5]": {"system": "Mycobacterium tuberculosis", "assay": "Antimycobacterial activity against Mycobacterium bovis BCG at 1 ug/mL after 24 to 48 hrs by MABA", "type": "functional", "settings": "variant bovis BCG", "in_short": "as §1"}}, "data": [{"compound": "O=c1[nH]c(=O)n(COCCO)cc1Cl", "values": [{"measurement": "Inhibition", "setting": "[1]", "result": 0, "unit": "%"}]}, {"compound": "O=c1ccn(COCCO)c(=O)[nH]1", "values": [{"measurement": "Inhibition", "setting": "[1]", "result": 0, "unit": "%"}]}, {"compound": "Cc1cn(COCCO)c(=O)[nH]c1=O", "values": [{"measurement": "Inhibition", "setting": "[1]", "result": 0, "unit": "%"}]}, {"compound": "[N-]=[N+]=NC(CI)c1cn(COC(CO)CO)c(=O)[nH]c1=O", "note": "(stereo unspecified)", "values": [{"measurement": "Inhibition", "setting": "[1]", "result": 0, "unit": "%"}]}, {"compound": "[N-]=[N+]=NC(CBr)c1cn(COC(CO)CO)c(=O)[nH]c1=O", "note": "(stereo unspecified)", "values": [{"measurement": "Inhibition", "setting": "[1]", "result": 0, "unit": "%"}]}, {"compound": "[N-]=[N+]=NC(CI)c1cn(COCCO)c(=O)[nH]c1=O", "note": "(stereo unspecified)", "values": [{"measurement": "inhibition at 100 µg/mL", "setting": "[2]", "result": 50, "unit": "%"}, {"measurement": "inhibition at 50 µg/mL", "setting": "[3]", "result": 50, "unit": "%"}]}, {"compound": "[N-]=[N+]=NC(CBr)c1cn(COCCO)c(=O)[nH]c1=O", "note": "(stereo unspecified)", "values": [{"measurement": "inhibition at 50 µg/mL", "setting": "[3]", "result": 100, "unit": "%"}]}, {"compound": "O=c1[nH]c(=O)n(COCCO)cc1I", "values": [{"measurement": "Inhibition", "setting": "[1]", "result": 0, "unit": "%"}]}, {"compound": "Nc1cn(COCCO)c(=O)[nH]c1=O", "values": [{"measurement": "inhibition at 100 µg/mL", "setting": "[2]", "result": 50, "unit": "%"}, {"measurement": "inhibition at 50 µg/mL", "setting": "[3]", "result": 50, "unit": "%"}]}, {"compound": "CCCCCCCCCCC#Cc1cn(COCCO)c(=O)n(C#CCCCCCCCCCC)c1=O", "values": [{"measurement": "Inhibition", "setting": "[1]", "result": 0, "unit": "%"}]}, {"compound": "CCCCCCCCC#Cc1cn(COC(CO)CO)c(=O)[nH]c1=O", "values": [{"measurement": "inhibition at 100 µg/mL", "setting": "[2]", "result": 100, "unit": "%"}, {"measurement": "inhibition at 50 µg/mL", "setting": "[3]", "result": 100, "unit": "%"}, {"measurement": "inhibition at 10 µg/mL", "setting": "[4]", "result": 60, "unit": "%"}]}, {"compound": "CCCCCCCCCCC#Cc1cn(COC(CO)CO)c(=O)[nH]c1=O", "values": [{"measurement": "inhibition at 100 µg/mL", "setting": "[2]", "result": 100, "unit": "%"}, {"measurement": "inhibition at 50 µg/mL", "setting": "[3]", "result": 100, "unit": "%"}, {"measurement": "inhibition at 10 µg/mL", "setting": "[4]", "result": 80, "unit": "%"}, {"measurement": "inhibition at 1 µg/mL", "setting": "[5]", "result": 50, "unit": "%"}]}, {"compound": "CCc1cn(COCCO)c(=O)[nH]c1=O", "values": [{"measurement": "Inhibition", "setting": "[1]", "result": 0, "unit": "%"}]}, {"compound": "CCCCCC#Cc1cn(COCCO)c(=O)[nH]c1=O", "values": [{"measurement": "Inhibition", "setting": "[1]", "result": 0, "unit": "%"}]}, {"compound": "O=c1[nH]c(=O)n(COCCO)cc1F", "values": [{"measurement": "Inhibition", "setting": "[1]", "result": 0, "unit": "%"}]}, {"compound": "O=c1[nH]c(=O)n(COCCO)cc1Br", "values": [{"measurement": "Inhibition", "setting": "[1]", "result": 0, "unit": "%"}]}, {"compound": "[N-]=[N+]=NC(CCl)c1cn(COC(CO)CO)c(=O)[nH]c1=O", "note": "(stereo unspecified)", "values": [{"measurement": "Inhibition", "setting": "[1]", "result": 0, "unit": "%"}]}, {"compound": "[N-]=[N+]=NC(CCl)c1cn(COCCO)c(=O)[nH]c1=O", "note": "(stereo unspecified)", "values": [{"measurement": "inhibition at 100 µg/mL", "setting": "[2]", "result": 100, "unit": "%"}, {"measurement": "inhibition at 50 µg/mL", "setting": "[3]", "result": 100, "unit": "%"}, {"measurement": "inhibition at 10 µg/mL", "setting": "[4]", "result": 50, "unit": "%"}]}, {"compound": "O=c1[nH]c(=O)n(COCCO)cc1[N+](=O)[O-]", "values": [{"measurement": "Inhibition", "setting": "[1]", "result": 0, "unit": "%"}]}, {"compound": "C=C(N=[N+]=[N-])c1cn(COCCO)c(=O)[nH]c1=O", "values": [{"measurement": "inhibition at 100 µg/mL", "setting": "[2]", "result": 50, "unit": "%"}, {"measurement": "inhibition at 50 µg/mL", "setting": "[3]", "result": 50, "unit": "%"}, {"measurement": "inhibition at 10 µg/mL", "setting": "[4]", "result": 50, "unit": "%"}]}, {"compound": "C=C(N=[N+]=[N-])c1cn(COC(CO)CO)c(=O)[nH]c1=O", "values": [{"measurement": "Inhibition", "setting": "[1]", "result": 0, "unit": "%"}]}, {"compound": "C=Cc1cn(COCCO)c(=O)[nH]c1=O", "values": [{"measurement": "Inhibition", "setting": "[1]", "result": 0, "unit": "%"}]}, {"compound": "C=Cc1cn(COC(CO)CO)c(=O)[nH]c1=O", "values": [{"measurement": "Inhibition", "setting": "[1]", "result": 0, "unit": "%"}]}, {"compound": "O=c1[nH]c(=O)n(COC(CO)CO)cc1I", "note": "[IODACYCLUR]", "values": [{"measurement": "Inhibition", "setting": "[1]", "result": 0, "unit": "%"}]}, {"compound": "CO[C@H]1/C=C/O[C@@]2(C)Oc3c(C)c(O)c4c(O)c(c(/C=N/N5CCN(C)CC5)c(O)c4c3C2=O)NC(=O)/C(C)=C\\C=C\\[C@H](C)[C@H](O)[C@@H](C)[C@@H](O)[C@@H](C)[C@H](OC(C)=O)[C@@H]1C", "note": "[RIFAMPIN]", "values": [{"measurement": "inhibition at 1 µg/mL", "setting": "[5]", "result": 100, "unit": "%"}]}]}
